Assay results as given in PubChem BioAssay AID692 (The Scripps Research Institute Molecular Screening Center, 2007).
pEC50: −log10 of the molar value. Activity calls are given as the source filed them.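 How the source made its calls: active means EC50 at or below a set limit; inactive means the rest.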

These compounds were tested against Steroidogenic factor 1 (Homo sapiens) (UniProt Q13285) (assay: SF-1 activators, concentration-response, dose response, cell-based, CHO-K1, Gal4-SF-1 LBD, luciferase luminescence (AID 692)). Settings: CHO-K1 Gal4-SF1 LBD luciferase reporter, activation.
Method in brief: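 Assay system: CHO-K1 Gal4–SF-1 LBD luciferase reporter cells; compound dosing: 10 points, 1:3 steps, up to 100 µM; incubation: 20 h compound exposure, 37 °C; measured by: luminescence; read-out basis: % activation vs DMSO/mock-transfected cells, EC50 from four-parameter sigmoidal fit; benchmarks: DMSO-treated transfected cells and mock-transfected background; replicates: triplicate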

Sequence of Steroidogenic factor 1 (Homo sapiens) (Q13285 whole entry, looked up, the tested form may be a part): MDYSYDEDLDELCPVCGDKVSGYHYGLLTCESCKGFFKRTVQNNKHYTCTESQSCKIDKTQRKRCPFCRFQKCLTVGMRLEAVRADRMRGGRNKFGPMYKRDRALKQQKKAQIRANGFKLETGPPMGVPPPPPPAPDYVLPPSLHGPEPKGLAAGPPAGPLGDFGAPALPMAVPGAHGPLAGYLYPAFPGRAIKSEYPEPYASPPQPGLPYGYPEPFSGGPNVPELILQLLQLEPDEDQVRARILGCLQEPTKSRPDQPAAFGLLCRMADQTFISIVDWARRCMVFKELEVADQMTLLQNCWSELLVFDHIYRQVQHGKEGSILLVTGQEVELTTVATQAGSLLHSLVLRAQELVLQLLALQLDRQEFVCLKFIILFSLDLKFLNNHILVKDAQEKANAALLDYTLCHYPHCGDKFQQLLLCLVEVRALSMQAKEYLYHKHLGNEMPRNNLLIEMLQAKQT

pEC50, active:
O=C1CCCC(O)=C1C=Nc1ccc(O)cc1 5.42, C/C(N)=C(/C#N)C(=O)CSc1ccc2c(c1)OCCO2 5.54, COC(=O)c1ccc(/C(O)=C(\C#N)c2nc3ccccc3s2)cc1 5.57, Cc1ccc(C2/C(=C(\O)c3cnn(-c4ccccc4)c3C)C(=O)C(=O)N2CCN(C)C)o1 (stereo not drawn) 5.44, COc1ccc(C(=O)/C=C/Nc2cccc(C)n2)cc1OC 6.40, CC1(C)CC(=O)C(C=Nc2ccccc2)=C(O)C1 5.17

EC50, inactive:
CC1(C)CC(=O)C(C=Nc2ccc3[nH]ncc3c2)=C(O)C1 > 11 µM, COc1cc(C2C3C(=O)N(c4ccccc4)C(=O)C3ON2c2ccccc2)ccc1O (stereo not drawn)
